From ChEMBL document CHEMBL1157573, “BRAF inhibitors based on an imidazo[4,5]pyridin-2-one scaffold and a meta substituted middle ring” (J Med Chem, 2010) come the findings set out here.

The nature of assay [1]: Antiproliferative activity against human WM1361 cells after 5 days by SRB assay. The note with it: WM1361, 120 h. On the technique in general: The SRB assay estimates cell density from bound dye.
Assay [2] is described as follows: Antiproliferative activity against human WM266.4 cells after 5 days by SRB assay. As to conditions: WM 266-4, 120 h.
The target in assay [3] is T1, Serine/threonine-protein kinase B-raf (Homo sapiens, UniProt P15056, V600E). Put plainly: Inhibition of human BRAF V600E mutant expressed in Sf9 cells.
T1 sequence (P15056 2-766 V600E limits assumed): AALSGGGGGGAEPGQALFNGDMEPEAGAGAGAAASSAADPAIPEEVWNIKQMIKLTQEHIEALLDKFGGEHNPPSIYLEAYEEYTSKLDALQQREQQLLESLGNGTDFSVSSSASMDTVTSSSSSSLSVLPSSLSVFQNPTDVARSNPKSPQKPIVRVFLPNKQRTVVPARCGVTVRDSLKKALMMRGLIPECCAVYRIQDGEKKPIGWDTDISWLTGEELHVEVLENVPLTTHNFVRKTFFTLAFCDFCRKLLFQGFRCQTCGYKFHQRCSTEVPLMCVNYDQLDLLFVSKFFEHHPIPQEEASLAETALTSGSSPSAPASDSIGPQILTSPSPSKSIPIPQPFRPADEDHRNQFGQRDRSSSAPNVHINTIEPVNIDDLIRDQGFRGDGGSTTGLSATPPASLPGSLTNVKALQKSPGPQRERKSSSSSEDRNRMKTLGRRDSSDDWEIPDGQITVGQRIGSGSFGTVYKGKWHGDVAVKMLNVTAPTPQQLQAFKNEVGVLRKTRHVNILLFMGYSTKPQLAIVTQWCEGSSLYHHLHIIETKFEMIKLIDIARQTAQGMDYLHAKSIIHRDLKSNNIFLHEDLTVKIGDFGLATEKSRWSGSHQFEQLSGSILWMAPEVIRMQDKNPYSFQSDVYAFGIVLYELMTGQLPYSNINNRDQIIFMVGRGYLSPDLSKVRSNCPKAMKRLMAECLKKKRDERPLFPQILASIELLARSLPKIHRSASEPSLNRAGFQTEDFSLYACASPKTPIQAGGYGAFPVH
Assay [4] concerns the target T1, Serine/threonine-protein kinase B-raf. Kind of assay: Inhibition of BRAF V600E mutant-mediated ERK phosphorylation in human WM266.4 cells. Format: cell-based.
Assay [5] can be described thus: Antiproliferative activity against human WM266.4 cells after 6 days by SRB assay. In kind it is functional. The note with it: WM 266-4, 144 h. In short, it runs like this: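 SRB cell proliferation assay on WM266.4 melanoma cells, which carry mutant BRAF. Growth inhibition is reported as GI50.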

In general, GI50 refers to the concentration that inhibits growth by half. Read a low GI50 as greater sensitivity of the cells. Broadly, the IC50 is the concentration that gives 50% inhibition. A high value points to weaker potency.

For the compound `CNC(=O)c1cc(Oc2ccc(NC(=O)Nc3ccc(Cl)c(C(F)(F)F)c3)cc2)ccn1` [SORAFENIB], the figures for the GI50 in assay [1] and in assay [2] were 4.34 µM and 4.93 µM, respectively.

As for `O=C(Nc1cccc(Oc2ccnc3[nH]c(=O)[nH]c23)c1)c1cccc(N2CCCCC2)c1`, the IC50 in assay [3] was 0.047 µM; in assay [4], 15.4 µM. In addition, in assay [5], the GI50 amounted to 9.6 µM.

Turning to `O=C(Nc1cccc(Oc2ccnc3[nH]c(=O)[nH]c23)c1)c1ccc(Cl)cc1`, the IC50 is 68 µM in assay [3] and > 100 µM in assay [4]. The compound also showed a GI50 in assay [5] of 9.1 µM.

In the case of `O=C(Nc1cccc(Oc2ccnc3[nH]c(=O)[nH]c23)c1)c1cc(OC(F)(F)F)ccc1F`, the IC50 in assay [3] amounted to 0.043 µM; in assay [4], 15 µM. The compound further displayed a 50% growth inhibitory concentration (GI50) in assay [5] of 1.2 µM.

Turning to `O=C(Nc1cccc(Oc2ccnc3[nH]c(=O)[nH]c23)c1)Nc1ccc(F)c(F)c1`, the IC50 in assay [3] amounted to 1.12 µM; in assay [4], 39 µM. In addition, the GI50 in assay [5] stood at 3.7 µM.

For the compound `O=C(Nc1cccc(Oc2ccnc3[nH]c(=O)[nH]c23)c1)c1ccc2nsnc2c1`, the IC50 in assay [3] and in assay [4] was > 100 µM each time. The compound further returned a GI50 in assay [5] of 8.3 µM.

As for `Cc1ccc(-n2nc(C(C)(C)C)cc2NC(=O)Nc2cccc(Oc3ccnc4[nH]c(=O)[nH]c34)c2)cc1`, the IC50 in assay [3] is 0.128 µM; in assay [4], 0.83 µM. In assay [5], the GI50 was 0.705 µM.

In the case of `O=c1[nH]c2nccc(Oc3cccc(NCc4cccc(OC(F)(F)F)c4)c3)c2[nH]1`, the IC50 was > 10 µM in assay [3] and > 100 µM in assay [4]. The same compound returned a GI50 in assay [5] of 0.74 µM.

In the case of `O=C(Nc1cccc(Oc2ccnc3[nH]c(=O)[nH]c23)c1)c1cc(F)cc(N2CCOCC2)c1`, the IC50 in assay [3] is 0.062 µM; in assay [4], 21.1 µM. In addition, it took 25.1 µM to inhibit growth in assay [5] by half (GI50).

Consider `O=C(Nc1cccc(Oc2ccnc3[nH]c(=O)[nH]c23)c1)c1cccc(-n2ccnc2)c1`, for which the IC50 in assay [3] is > 10 µM; in assay [4] it was > 100 µM. This compound also returned a GI50 in assay [5] of 6.2 µM.

Take `O=C(Nc1cccc(Oc2ccnc3[nH]c(=O)[nH]c23)c1)c1cc(Cl)cc(OC(F)(F)F)c1`: the IC50 in assay [3] amounted to 0.071 µM; in assay [4], 14.6 µM. Moreover, in assay [5], the GI50 is 6.5 µM.

Regarding `O=C(Nc1cccc(SC(F)(F)F)c1)c1cccc(Oc2ccnc3[nH]c(=O)[nH]c23)c1`, the IC50 in assay [3] was 0.187 µM; in assay [4], 13 µM. In addition, halving of growth in assay [5] (GI50) required 9.2 µM.

Take `Cc1ccc(-n2nc(C(F)(F)F)cc2NC(=O)Nc2cccc(Oc3ccnc4[nH]c(=O)[nH]c34)c2)cc1`: the IC50 in assay [3] is 0.4 µM; in assay [4], 4.8 µM. Halving of growth in assay [5] (GI50) required 4.28 µM.

As to `O=C(Nc1cccc(Oc2ccnc3[nH]c(=O)[nH]c23)c1)Nc1cc(C(F)(F)F)ccc1F`, the IC50 in assay [3] amounted to 0.026 µM; in assay [4] it was 12.2 µM. Besides, it took 1.6 µM to inhibit growth in assay [5] by half (GI50).

Turning to `CC(C)(C)c1cccc(NC(=O)Nc2cccc(Oc3ccnc4[nH]c(=O)[nH]c34)c2)c1`, the IC50 came to 0.195 µM in assay [3] and 10.3 µM in assay [4]. In addition, halving of growth in assay [5] (GI50) required 12.9 µM.

With `O=C(Nc1cccc(Oc2ccnc3[nH]c(=O)[nH]c23)c1)c1cnn(-c2ccccc2)c1C(F)(F)F`, the IC50 in assay [3] is > 100 µM; in assay [4], 38 µM. Also, the GI50 in assay [5] came to 3.3 µM.

As to `O=C(Nc1cccc(F)c1)Nc1cccc(Oc2ccnc3[nH]c(=O)[nH]c23)c1`, the IC50 was found to be 2.75 µM in assay [3] and 50.2 µM in assay [4]. The compound further displayed a GI50 in assay [5] of 3.3 µM.

Turning to `O=C(Nc1cccc(OC(F)(F)F)c1)c1cccc(Oc2ccnc3[nH]c(=O)[nH]c23)c1`, the half-maximal inhibitory concentration (IC50) in assay [3] amounted to 0.048 µM; in assay [4], 14.6 µM. For the same compound, halving of growth in assay [5] (GI50) required 2.4 µM.

In the case of `O=C(Nc1cccc(Oc2ccnc3[nH]c(=O)[nH]c23)c1)c1cccc(N2CCCC2)c1`, the IC50 in assay [3] is 0.115 µM; in assay [4], > 100 µM. For the same compound, the GI50 in assay [5] is > 10 µM.

As for `O=C(Nc1cccc(Oc2ccnc3[nH]c(=O)[nH]c23)c1)c1cccc(OC(F)(F)C(F)F)c1`, the IC50 in assay [3] amounted to 0.023 µM; in assay [4], 5.7 µM. This compound also displayed a GI50 in assay [5] of 0.841 µM.

`O=C(Nc1cccc(Oc2ccnc3[nH]c(=O)[nH]c23)c1)c1ccnc(Cl)c1`: the IC50 is 93 µM in assay [3] and > 100 µM in assay [4]. For the same compound, the GI50 in assay [5] is 25 µM.

Regarding `O=C(Nc1cccc(Oc2ccnc3[nH]c(=O)[nH]c23)c1)c1cc(Cl)cc(C(F)(F)F)c1`, the IC50 in assay [3] was 0.69 µM; in assay [4], 23.9 µM. Further, in assay [5], halving of growth (GI50) required 3.3 µM.

As for `O=C(Nc1cccc(Oc2ccnc3[nH]c(=O)[nH]c23)c1)c1cccc(SC(F)(F)F)c1`, the IC50 in assay [3] was determined as 0.005 µM; in assay [4], 6.48 µM. Also, the GI50 in assay [5] was 5.1 µM.

Regarding `O=C(Nc1cccc(Oc2ccnc3[nH]c(=O)[nH]c23)c1)c1cccc2c1OCCCO2`, the IC50 in assay [3] and in assay [4] was > 100 µM each time. The same compound showed a GI50 in assay [5] of 48 µM.
